Measured values from ChEMBL document CHEMBL1155156, “In vitro interactions between apricitabine and other deoxycytidine analogues” (Antimicrob Agents Chemother, 2007).

Tests used:
PBMC [1] = experiment: Drug level in human phytohemagglutininin-activated PBMC at 2.6 uM after 24 hrs; assay type: ADME, cell-based
Procedure, shortened: (§1)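 Single healthy donor PBMC from Ficoll-type separation with hypotonic erythrocyte lysis, cultured in RPMI 1640 + 10% heat-inactivated FBS and stimulated 72 h with PHA-M 5 μg/ml plus IL-2 10 U/ml. Seeded at 0.75 × 10⁶ cells/ml and exposed 24 h to 2.6 μM ³H-labelled nucleoside alone. Cells washed cold, extracted in 60% methanol, analysed by C18 reverse-phase HPLC (7.5 mM NaH2PO4, pH 6.8) with online radioactivity detection. Parent and MP/DP/TP expressed as μM (1 pmol/10⁶ cells ≈ 1 μM).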

[2] = tested on: Human immunodeficiency virus 1; experiment: Antiviral activity against HIV1 with reverse transcriptase M184V mutation in human phytohemagglutininin-activated PBMC assessed as inhibition of viral replication; assay type: functional, organism-based
Procedure, shortened: (§2)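 PBMC from one healthy donor, stimulated 3 days with PHA (5 μg/ml) plus IL-2 (10 U/ml), infected with HIV-1 M184V at MOI 0.02 for 3 h at 37°C, washed, 2 × 10⁵ cells/well into drug-containing medium. Half the medium renewed with drug at day 4. Day 7 supernatant RT activity measured on poly(rA)(dT) with [³H]dTTP. Triplicates.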

[3] = tested on: Human immunodeficiency virus; experiment: Antiviral activity against HIV in PBMCs assessed as inhibition of viral replication; assay type: functional, organism-based; settings: Human immunodeficiency virus 1
PBMC [4] = experiment: Drug level in human phytohemagglutininin-activated PBMC assessed as apricitabine diphosphate level at 2.6 uM after 24 hrs; assay type: ADME, cell-based; procedure, shortened: as §1
PBMC [5] = experiment: Drug level in human resting PBMC assessed as apricitabine monophosphate level at 2.6 uM after 24 hrs; assay type: ADME, cell-based
Procedure, shortened: (§3)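 Unstimulated PBMC from a single healthy donor, cultured in RPMI 1640 + 10% heat-inactivated FBS, seeded at 1.0 × 10⁶ cells/ml and incubated 24 h with 2.6 μM ³H-labelled nucleoside alone. Cold PBS washes, 60% methanol extraction at −20°C overnight, C18 reverse-phase HPLC (7.5 mM sodium dihydrogen phosphate, pH 6.8) with online radiodetection. Intracellular parent, MP, DP, TP reported as μM (1 pmol/10⁶ cells ≈ 1 μM).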

PBMC [6] = experiment: Drug level in human phytohemagglutininin-activated PBMC assessed as apricitabine triphosphate level at 2.6 uM after 24 hrs; assay type: ADME, cell-based; procedure, shortened: as §1
[7] = tested on: Human immunodeficiency virus; experiment: Antiviral activity against HIV in T cells assessed as inhibition of viral replication; assay type: functional, organism-based; settings: Human immunodeficiency virus 1, T-cell
PBMC [8] = experiment: Drug level in human resting PBMC at 2.6 uM after 24 hrs; assay type: ADME, cell-based; procedure, shortened: as §3
PBMC [9] = experiment: Drug level in human resting PBMC assessed as apricitabine diphosphate level at 2.6 uM after 24 hrs; assay type: ADME, cell-based; procedure, shortened: as §3
PBMC [10] = experiment: Drug level in human phytohemagglutininin-activated PBMC assessed as apricitabine monophosphate level at 2.6 uM after 24 hrs; assay type: ADME, cell-based; procedure, shortened: as §1
PBMC [11] = experiment: Drug level in human resting PBMC assessed as apricitabine triphosphate level at 2.6 uM after 24 hrs; assay type: ADME, cell-based; procedure, shortened: as §3
PBMC [12] = experiment: Drug level in human phytohemagglutininin-activated PBMC assessed as Lamivudine triphosphate level at 2.6 uM after 24 hrs; assay type: ADME, cell-based; procedure, shortened: as §1
PBMC [13] = experiment: Drug level in human resting PBMC assessed as Lamivudine diphosphate level at 2.6 uM after 24 hrs; assay type: ADME, cell-based; procedure, shortened: as §3
PBMC [14] = experiment: Drug level in human resting PBMC assessed as Lamivudine monophosphate level at 2.6 uM after 24 hrs; assay type: ADME, cell-based; procedure, shortened: as §3
[15] = tested on: Human immunodeficiency virus 1; experiment: Antiviral activity against HIV1 with reverse transcriptase M184V mutation in human phytohemagglutininin-activated PBMC assessed as inhibition of viral replication at 60 uM; assay type: functional; procedure, shortened: as §2
PBMC [16] = experiment: Drug level in human phytohemagglutininin-activated PBMC assessed as Lamivudine monophosphate level at 2.6 uM after 24 hrs; assay type: ADME, cell-based; procedure, shortened: as §1
[17] = tested on: Human immunodeficiency virus 1; experiment: Antiviral activity against HIV1 with reverse transcriptase M184V mutation in human phytohemagglutininin-activated PBMC assessed as inhibition of viral replication at 200 uM; assay type: functional; procedure, shortened: as §2
PBMC [18] = experiment: Drug level in human phytohemagglutininin-activated PBMC assessed as Lamivudine diphosphate level at 2.6 uM after 24 hrs; assay type: ADME, cell-based; procedure, shortened: as §1
PBMC [19] = experiment: Drug level in human resting PBMC assessed as Lamivudine triphosphate level at 2.6 uM after 24 hrs; assay type: ADME, cell-based; procedure, shortened: as §3

| Compound | Drug uptake (PBMC [1]) [µM] | EC50 [2] [nM] | EC90 [2] [nM] | EC50 [3] [nM] | Drug uptake (PBMC [4]) [µM] | Drug uptake (PBMC [5]) [µM] | Drug uptake (PBMC [6]) [µM] | EC50 [7] [nM] | Drug uptake (PBMC [8]) [µM] | Drug uptake (PBMC [9]) [µM] | Drug uptake (PBMC [10]) [µM] | Drug uptake (PBMC [11]) [µM] | Drug uptake (PBMC [12]) [µM] | Drug uptake (PBMC [13]) [µM] | Drug uptake (PBMC [14]) [µM] | inhibition at 60 µM [15] [%] | Drug uptake (PBMC [16]) [µM] | inhibition at 200 µM [17] [%] | Drug uptake (PBMC [18]) [µM] | Drug uptake (PBMC [19]) [µM] |
| --- | --- | --- | --- | --- | --- | --- | --- | --- | --- | --- | --- | --- | --- | --- | --- | --- | --- | --- | --- | --- |
| Nc1ccn([C@H]2CO[C@@H](CO)S2)c(=O)n1 [APRICITABINE] | 1.19 | 1900 | 11900 | 100 | 0.69 | 0.11 | 0.54 | 1000 | 0.39 | 0.58 | 0.23 | 0.33 |  |  |  |  |  |  |  |  |
| Nc1ccn([C@@H]2CS[C@H](CO)O2)c(=O)n1 [LAMIVUDINE] | 0.18 | 68000 |  |  |  |  |  |  | 0.1 |  |  |  | 0.66 | 1.01 | 0.12 | 45 | 0.52 | 45 | 1.66 | 0.73 |
